Read-outs that look alike come from different tables or passages of the source.
Key:
DENV2 = experiment: Plaque assay of DENV2 infectivity; format: cell-based; conditions: Dengue virus, DENV2, read-out: EC50 (PFU)
[1] = Cell-based cytotoxicity assay; design: species or system Baby Hamster; conditions: hamster
actin = conditions: read-out: IC50 of inhibition of actin polymerization; ref Dhar et al., 2015; cited from earlier work
DENV2 replicon = experiment: microbe, parasite or virus in culture; format: cell-based; conditions: Dengue virus, DENV2, BHK-21, 24 h, read-out: EC50 (replicon)
DENV2 NS2B-NS3pro = DENV2 NS2B-NS3pro (Dengue virus type 2, UniProt P14340); experiment: In vitro protease assay; format: biochemical
DENV2 NS2B-NS3pro, sequence (P14340 1476-1653): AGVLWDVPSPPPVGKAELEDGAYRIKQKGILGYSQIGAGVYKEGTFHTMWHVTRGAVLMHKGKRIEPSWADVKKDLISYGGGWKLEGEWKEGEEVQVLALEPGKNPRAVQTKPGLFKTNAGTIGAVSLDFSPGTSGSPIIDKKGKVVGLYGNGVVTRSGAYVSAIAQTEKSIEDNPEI
DENV2 NS2B-NS3pro, sequence (P14340 1398-1437): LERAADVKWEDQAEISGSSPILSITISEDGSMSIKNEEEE

[2] = tested on: oleic acid-induced LD in DENV2 infected BHK-21 cells; experiment: Oil Red O staining of lipid droplets; format: cell-based; conditions: 0.1 mM oleic acid-BSA, 5 μM, 24 h, absorbance at 405 nm
Outline: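 BHK-21 cells in MEM with 10% FBS were infected with DENV2 at MOI 1 for 1 h. They were then incubated for 24 h in MEM with 0.1 mM oleic acid-BSA plus test compound (5 μM in imaged wells), with 1% DMSO as negative control. Cells were PBS-washed, fixed in 4% paraformaldehyde for 10 min, and stained with ORO and DAPI. Dye was extracted in 100% isopropanol and read at A405. Duplicates were averaged.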

BHK-21 cells = experiment: Cell-based cytotoxicity assay; design: species or system Baby Hamster
[3] = read-out: IC50 (protease activity), mean ± SD of two replicates, 25 nM DENV2 protease, 25 μM substrate Bz-Nle-Lys-Arg-Arg-AMC, 30 min, inhibitor concentrations 1.56-200 μM

SMILES | EC50 (DENV2) [µM] | CC50 at 24 h ([1]; BHK-21 cells) [µM] | IC50 (actin) [µM] | EC50 (DENV2 replicon) [µM] | IC50 (DENV2 NS2B-NS3pro) [µM] | oleic acid-induced lipid droplets (LD), Oil Red O [2] | CC50 at 24 h [1] [µM] | IC50 (DENV2 NS2B-NS3pro; [3]) [µM] | CC50 (BHK-21 cells) [µM]
COc1cc(C=CC(=O)CC(=O)C=Cc2ccc(O)c(OC)c2)ccc1O [CC1, 1,7-bis(4-hydroxy-3-methoxyphenyl)-1,6-heptadiene-3,5-dione, reference compound] | 14 ± 4.62 | 49 ± 8.24 | 16 | 13.9 ± 2.08 | 66 ± 13.1 | affected LD levels | – | – | –
O=C(/C=C/c1ccc(O)cc1)CC(=O)/C=C/c1ccc(O)cc1 [CC2, Bisdemethoxycurcumin] | 6.49 ± 0.22 | – | – | 26.4 ± 3.67 | 36.2 ± 9.67 | – | 43.4 ± 5.19 | – | –
COc1cc(/C=C2\CC/C(=C\c3ccc(O)c(OC)c3)C2=O)ccc1O [CC4] | – | – | – | – | – | – | – | 43.9 ± 10.1 | –
COc1cc(C=C2CCCC(=Cc3ccc(O)c(OC)c3)C2=O)ccc1O [CC5] | – | – | – | – | – | – | – | 61 ± 8.7 | 25.5 ± 2.64

From paper PMC6541004 (Antiviral research, 2018)
